Measurements pooled from the literature.
Protocols differ between the studies behind these lines.
Target: Muscarinic acetylcholine receptor M2 (CHRM2, Homo sapiens, UniProt P08172)
Concentration: 10 µM
Sequence (P08172 1-466, as in one of the studies): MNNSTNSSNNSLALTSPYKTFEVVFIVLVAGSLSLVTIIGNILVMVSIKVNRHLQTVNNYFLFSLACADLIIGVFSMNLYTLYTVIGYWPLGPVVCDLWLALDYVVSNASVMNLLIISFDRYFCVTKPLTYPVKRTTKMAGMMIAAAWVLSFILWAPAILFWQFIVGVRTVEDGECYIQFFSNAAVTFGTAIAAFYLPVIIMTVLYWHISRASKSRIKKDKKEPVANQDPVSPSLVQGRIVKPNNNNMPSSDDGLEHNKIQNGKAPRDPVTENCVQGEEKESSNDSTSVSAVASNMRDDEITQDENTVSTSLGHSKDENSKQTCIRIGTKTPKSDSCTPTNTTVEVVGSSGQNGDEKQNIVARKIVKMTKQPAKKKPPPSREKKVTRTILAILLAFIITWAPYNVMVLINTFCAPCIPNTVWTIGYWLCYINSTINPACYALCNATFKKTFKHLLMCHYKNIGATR

| SMILES | test | measurement | result |
| --- | --- | --- | --- |
| Nc1ncc(-c2nc(N3CCOCC3)nc(N3CCOCC3)n2)c(C(F)F)n1 | cell-free assay, radioligand | remaining signal | 117% |
| CCN(CC)CCCC[C@H](NC(=O)[C@H](CC(C)C)NC(=O)[C@H](C)NC(=O)[C@H](Cc1ccccc1)NC(=O)c1ccc(C(C)(C)C)cc1)C(=O)N[C@@H](CO)C(=O)OC | ligand displacement, radioligand | inhibition | -6% |
| COCc1c(-c2cc3cc(C)cc(OC)c3s2)c2c(N)ncnn2c1CN1CCNC(=O)C1 | ligand displacement, radioligand | inhibition | -1% |
| CN1CC[C@]2(C)c3cc(OC(=O)Nc4ccccc4)ccc3N(C)[C@H]12 | ligand displacement, radioligand | inhibition | 0% |
| Clc1ccc2c(C3CCN(CCc4c[nH]c5ccccc45)CC3)c[nH]c2c1 | ligand displacement, radioligand | inhibition | 15% |
| CC(C)N1CCC[C@H]1CNC(=O)c1cn(C2CCCC2)c(=O)c2c1c1ccccc1n2C | ligand displacement, radioligand | inhibition | 1% |
| Cc1c(N2CCNCC2)nc2ccc(Br)cc2c1C(=O)NC[C@H](CCC(=O)O)c1ccccc1Cl | ligand displacement | inhibition | 13.8% |
| C[C@H](C(=O)N[C@H]1COc2ccccc2[C@@H]1S(C)(=O)=O)c1ccc(F)cc1 | cell-free assay | inhibition | 5% |
| Cn1cncc1[C@@](O)(COc1ccc(C#N)cc1-c1ccc(OC(F)(F)F)cc1)c1ccc(C#N)cc1 | ligand displacement | inhibition | -11.9% |
| c1ccc(C(NCCNC(c2ccccc2)c2ccccc2)c2ccccc2)cc1 | cell-free assay | inhibition | 45% |
